For data set [1], the system named is P388. As to the kind of experiment: Antitumor activity against mouse P388 cells allografted in female CDF1 mouse assessed as disease cures by measuring 30-days host survival at 100 mg/kg, ip administered daily for 9 days as saline with Tween-80 solution starting 24 hrs after tumor inoculation relative to control. To be noted: route intraperitoneal. The class given is functional. Summed up:
(§1)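 P388 ascitic cell inoculum given ip to CDF1 mice of the sex in each line. Nine daily ip doses in saline with Tween-80 as vehicle, starting 24 h after inoculation. Median survival time expressed as %T/C (>125 significant); "cure" defined as 30-day survival.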

The test system of data set [2] is Mus musculus. As to the kind of experiment: Toxicity in female BDF1 mouse allografted with mouse L1210 cells assessed as animal survival at 50 mg/kg, ip administered daily for 9 days as Klucel suspension starting 24 hrs after tumor inoculation measured on fifth day. Format: organism-based. The arrangement: dose 50 mg/kg, route intraperitoneal. To be noted: in vivo. Summed up: (§2)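 L1210 leukemia passaged as ascitic fluid and inoculated ip. Test agent given ip as a Klucel (hydroxypropylcellulose) suspension, nine daily doses starting 24 h after tumor inoculation. Acute toxicity read as toxicity-day survivors per group (out of 6), recorded on day 5. Animal weight difference T − C was also recorded. Follows NCI screening protocols.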

Data set [3] has as its system L1210. As to the kind of experiment: Antileukemic activity against mouse L1210 cells allografted in female BDF1 mouse assessed as host mean survival time at 50 mg/kg, ip administered daily for 9 days as Klucel suspension starting 24 hrs after tumor inoculation relative to control. To be noted: route intraperitoneal. The class given is functional. An outline of the steps: (§3)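 L1210 leukemia given as an ascitic fluid cell inoculum, ip, to mice of the strain and sex in each line. Test material was given ip for nine daily doses starting 24 h after inoculation, in a Klucel (hydroxypropylcellulose) suspension. Read-out is mean survival time as %T/C versus controls, with >125 taken as significant.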

Data set [4] deals with Mus musculus. As to the kind of experiment: Toxicity in female BDF1 mouse allografted with mouse L1210 cells assessed as animal survival at 200 mg/kg, ip administered daily for 9 days as Klucel suspension starting 24 hrs after tumor inoculation measured on fifth day. The class given is organism-based. Particulars: in vivo. Also on record: dose 200 mg/kg, route intraperitoneal. Summed up:
as §2

Data set [5] deals with P388. As to the kind of experiment: Antitumor activity against mouse P388 cells allografted in female CDF1 mouse assessed as change in body weight at 100 mg/kg, ip administered daily for 9 days as saline with Tween-80 solution starting 24 hrs after tumor inoculation. Particulars: route intraperitoneal. The class given is functional. Summed up:
(§4)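 Ascitic fluid carrying P388 cells was inoculated ip. Compound was given ip in nine daily doses, starting 24 h after inoculation, in Klucel (hydroxypropylcellulose) suspension or in saline with Tween-80. Body-weight difference (treated minus control) was recorded on day 5. Survival was scored as %T/C of median survival time, and 30-day survival counted as cure.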

The subject of data set [6] is P388. As to the kind of experiment: Antitumor activity against mouse P388 cells allografted in female CDF1 mouse assessed as disease cures by measuring 30-days host survival at 400 mg/kg, ip administered daily for 9 days as saline with Tween-80 solution starting 24 hrs after tumor inoculation relative to control. Format: functional. To be noted: route intraperitoneal. Summed up:
as §1

For data set [7], the system named is Mus musculus. As to the kind of experiment: Toxicity in female CDF1 mouse allografted with mouse P388 cells assessed as animal survival at 400 mg/kg, ip administered daily for 9 days as saline with Tween-80 solution starting 24 hrs after tumor inoculation. Format: organism-based. Particulars: in vivo. The arrangement: dose 400 mg/kg, route intraperitoneal. Summed up:
(§5)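 P-388 leukemia ascitic fluid implanted ip. Compound dosed ip in saline with Tween-80 vehicle, once daily for nine doses from 24 h after tumor inoculation. Acute toxicity scored as toxicity-day survivors per group. Survival was followed up to 30 days, with 30-day survival counted as "cure". Follows NCI screening protocols.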

Data set [8] relates to Mus musculus. As to the kind of experiment: Toxicity in female BDF1 mouse allografted with mouse L1210 cells assessed as animal survival at 100 mg/kg, ip administered daily for 9 days as Klucel suspension starting 24 hrs after tumor inoculation measured on fifth day. The class given is organism-based. To be noted: in vivo. Also on record: dose 100 mg/kg, route intraperitoneal. Summed up: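 Female BDF1 mice bearing ip ascitic L1210 inoculum got nine daily ip doses in a Klucel suspension, starting 24 h after tumor inoculation. Toxicity was scored as toxicity-day survivors out of the group, recorded on the fifth day. Animal weight difference (T − C) was also tabulated.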

Data set [9] concerns L1210. As to the kind of experiment: Antileukemic activity against mouse L1210 cells allografted in female BDF1 mouse assessed as change in body weight at 50 mg/kg, ip administered daily for 9 days as Klucel suspension starting 24 hrs after tumor inoculation. The class given is functional. To be noted: route intraperitoneal. Summed up:
(§6)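 Ascitic fluid carrying L1210 cells was inoculated ip. Compound was given ip as a Klucel (hydroxypropylcellulose) suspension in nine daily doses, starting 24 h after inoculation. Body-weight difference (treated minus control) was recorded on day 5. Survival was scored as %T/C of mean survival time.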

In data set [10] the test system is P388. As to the kind of experiment: Antitumor activity against mouse P388 cells allografted in female CDF1 mouse assessed as change in body weight at 400 mg/kg, ip administered daily for 9 days as saline with Tween-80 solution starting 24 hrs after tumor inoculation. Particulars: route intraperitoneal. Format: functional. Summed up:
as §4

Data set [11] concerns L1210. As to the kind of experiment: Antileukemic activity against mouse L1210 cells allografted in female BDF1 mouse assessed as host mean survival time at 200 mg/kg, ip administered daily for 9 days as Klucel suspension starting 24 hrs after tumor inoculation relative to control. Format: functional. Particulars: route intraperitoneal. An outline of the steps:
as §3

In data set [12] the test system is Mus musculus. As to the kind of experiment: Toxicity in female CDF1 mouse allografted with mouse P388 cells assessed as animal survival at 200 mg/kg, ip administered daily for 9 days as saline with Tween-80 solution starting 24 hrs after tumor inoculation. The class given is organism-based. The arrangement: dose 200 mg/kg, route intraperitoneal. Particulars: in vivo. An outline of the steps: as §5

In data set [13] the test system is P388. As to the kind of experiment: Antitumor activity against mouse P388 cells allografted in female CDF1 mouse assessed as disease cures by measuring 30-days host survival at 200 mg/kg, ip administered daily for 9 days as saline with Tween-80 solution starting 24 hrs after tumor inoculation relative to control. Format: functional. To be noted: route intraperitoneal. An outline of the steps:
as §1

In data set [14] the test system is L1210. As to the kind of experiment: Antileukemic activity against mouse L1210 cells allografted in female BDF1 mouse assessed as host mean survival time at 100 mg/kg, ip administered daily for 9 days as Klucel suspension starting 24 hrs after tumor inoculation relative to control. The class given is functional. To be noted: route intraperitoneal. An outline of the steps:
as §3

In data set [15] the test system is L1210. As to the kind of experiment: Antileukemic activity against mouse L1210 cells allografted in female BDF1 mouse assessed as change in body weight at 100 mg/kg, ip administered daily for 9 days as Klucel suspension starting 24 hrs after tumor inoculation. Format: functional. Particulars: route intraperitoneal. Summed up: as §6
The subject of data set [16] is Mus musculus. As to the kind of experiment: Toxicity in female CDF1 mouse allografted with mouse P388 cells assessed as animal survival at 100 mg/kg, ip administered daily for 9 days as saline with Tween-80 solution starting 24 hrs after tumor inoculation. The class given is organism-based. The arrangement: dose 100 mg/kg, route intraperitoneal. To be noted: in vivo. Summed up: as §5

Data set [17] concerns P388. As to the kind of experiment: Antitumor activity against mouse P388 cells allografted in female CDF1 mouse assessed as change in body weight at 200 mg/kg, ip administered daily for 9 days as saline with Tween-80 solution starting 24 hrs after tumor inoculation. The class given is functional. Particulars: route intraperitoneal. Summed up: as §4
Data set [18] concerns L1210. As to the kind of experiment: Antileukemic activity against mouse L1210 cells allografted in female BDF1 mouse assessed as change in body weight at 200 mg/kg, ip administered daily for 9 days as Klucel suspension starting 24 hrs after tumor inoculation. Format: functional. To be noted: route intraperitoneal. An outline of the steps:
as §6

SMILES strings stand for the structures.

Regarding `COC(=O)c1c(C(=O)OC)c(-c2ccc(Cl)c(Cl)c2)n2c1CCC2`, the T/C in the data set on P388 [1] was 87%; with L1210 [3] it was 91%; with P388 [6], 88%; with L1210 [11] it was 98%; in the data set with P388 [13] it was 89%; in the data set on L1210 [14], 88%. Also, the Activity entry was “Non-toxic” in the data set on Mus musculus [2]; “Non-toxic” in the data set on Mus musculus [4]; 0.2 g in the data set on P388 [5]; “Non-toxic” with Mus musculus [7]; “Non-toxic” in the data set on Mus musculus [8]; 2.8 g in the data set on L1210 [9]. In addition, the Activity in the data set with P388 [10] is -0.2 g; with Mus musculus [12], “Non-toxic”; in the data set on L1210 [15], 3.4 g; in the data set on Mus musculus [16], “Non-toxic”; in the data set with P388 [17], 0.2 g; in the data set on L1210 [18] it was 1.1 g.

The T/C is the result in the treated group divided by that in the control group, in per cent.

Values taken from ChEMBL document CHEMBL3244396, “Synthesis and antileukemic activity of 5-substituted 2,3-dihydro-6,7-bis(hydroxymethyl)-1H-pyrrolizine diesters” (J Med Chem, 1977).
